Experimental data as given in ChEMBL document CHEMBL3576819, “Design, synthesis, biological evaluation and molecular docking studies of phenylpropanoid derivatives as potent anti-hepatitis B virus agents” (Eur J Med Chem, 2015).

Experiments:
[1] = test system: Hepatitis B virus; test: Antiviral activity against Hepatitis B virus infected in human HepG2.2.15 cells assessed as inhibition of HBeAg secretion by ELISA; assay type: functional, organism-based; details: HepG2 2.2.15
Outline: (§1)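 HepG2.2.15 cells (MEM, 10% FBS, 380 µg/ml G418) seeded at 1×10^5 cells/ml, held 24 h at 37 °C, then treated with various drug concentrations; medium with drug renewed every 3 d for up to 9 d. Culture medium sampled on days 3, 6 and 9, stored at -20 °C, and assayed for secreted antigen. Lamivudine as positive control; IC50 = 50% inhibition of secretion; means of at least two experiments.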

[2] = test system: Hepatitis B virus; test: Antiviral activity against Hepatitis B virus infected in human HepG2.2.15 cells assessed as inhibition of HBeAg secretion at 37.5 uM after 3 days by ELISA; assay type: functional; details: HepG2 2.2.15, 72 h; outline: as §1
[3] = test system: Hepatitis B virus; test: Antiviral activity against Hepatitis B virus infected in human HepG2.2.15 cells assessed as cell survival at 75 uM after 9 days (reference value: 100%); assay type: functional; details: HepG2 2.2.15, 216 h
Outline: (§2)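 HepG2.2.15 cells (MEM, 10% FBS, 380 µg/ml G418, 37 °C, 5% CO2) seeded at 1×10^5 cells/ml, cultured 24 h, then exposed to various drug concentrations; drug-containing medium renewed every 3 d. OD read at 450 nm after 9 days; percent cell death calculated; CC50 = concentration killing 50% of cells. Means of at least two experiments.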

[4] = test system: Hepatitis B virus; test: Antiviral activity against Hepatitis B virus infected in human HepG2.2.15 cells assessed as inhibition of HBeAg secretion at 150 uM after 3 days by ELISA; assay type: functional; details: HepG2 2.2.15, 72 h; outline: as §1
[5] = test system: Hepatitis B virus; test: Antiviral activity against Hepatitis B virus infected in human HepG2.2.15 cells assessed as inhibition of HBeAg secretion at 150 uM after 9 days by ELISA; assay type: functional; details: HepG2 2.2.15, 216 h; outline: as §1
[6] = test system: Hepatitis B virus; test: Antiviral activity against Hepatitis B virus infected in human HepG2.2.15 cells assessed as inhibition of HBsAg secretion at 37.5 uM after 6 days by ELISA; assay type: functional; details: HepG2 2.2.15, 144 h; outline: as §1
[7] = test system: Hepatitis B virus; test: Antiviral activity against Hepatitis B virus infected in human HepG2.2.15 cells assessed as inhibition of HBeAg secretion at 300 uM after 9 days by ELISA; assay type: functional; details: HepG2 2.2.15, 216 h; outline: as §1
[8] = test system: Hepatitis B virus; test: Antiviral activity against Hepatitis B virus infected in human HepG2.2.15 cells assessed as inhibition of HBsAg secretion at 75 uM after 9 days by ELISA; assay type: functional; details: HepG2 2.2.15, 216 h; outline: as §1
[9] = test system: Hepatitis B virus; test: Antiviral activity against Hepatitis B virus infected in human HepG2.2.15 cells assessed as inhibition of HBsAg secretion by ELISA; assay type: functional, organism-based; details: HepG2 2.2.15; outline: as §1
[10] = test system: Hepatitis B virus; test: Antiviral activity against Hepatitis B virus infected in human HepG2.2.15 cells assessed as inhibition of HBeAg secretion at 150 uM after 6 days by ELISA; assay type: functional; details: HepG2 2.2.15, 144 h; outline: as §1
[11] = test system: Hepatitis B virus; test: Antiviral activity against Hepatitis B virus infected in human HepG2.2.15 cells assessed as inhibition of HBeAg secretion at 37.5 uM after 9 days by ELISA; assay type: functional; details: HepG2 2.2.15, 216 h; outline: as §1
[12] = test system: Hepatitis B virus; test: Antiviral activity against Hepatitis B virus infected in human HepG2.2.15 cells assessed as cell survival at 300 uM after 9 days (reference value: 100%); assay type: functional; details: HepG2 2.2.15, 216 h; outline: as §2
[13] = test system: Hepatitis B virus; test: Antiviral activity against Hepatitis B virus infected in human HepG2.2.15 cells assessed as inhibition of HBsAg secretion at 300 uM after 3 days by ELISA; assay type: functional; details: HepG2 2.2.15, 72 h; outline: as §1
[14] = test system: Hepatitis B virus; test: Antiviral activity against Hepatitis B virus infected in human HepG2.2.15 cells assessed as inhibition of HBsAg secretion at 300 uM after 9 days by ELISA; assay type: functional; details: HepG2 2.2.15, 216 h; outline: as §1
[15] = test system: Hepatitis B virus; test: Antiviral activity against Hepatitis B virus infected in human HepG2.2.15 cells assessed as inhibition of HBsAg secretion at 75 uM after 3 days by ELISA; assay type: functional; details: HepG2 2.2.15, 72 h; outline: as §1
[16] = test system: Hepatitis B virus; test: Antiviral activity against Hepatitis B virus infected in human HepG2.2.15 cells assessed as cell survival at 150 uM after 9 days (reference value: 100%); assay type: functional; details: HepG2 2.2.15, 216 h; outline: as §2
[17] = test system: Hepatitis B virus; test: Antiviral activity against Hepatitis B virus infected in human HepG2.2.15 cells assessed as inhibition of HBsAg secretion at 37.5 uM after 9 days by ELISA; assay type: functional; details: HepG2 2.2.15, 216 h; outline: as §1
[18] = test system: Hepatitis B virus; test: Antiviral activity against Hepatitis B virus infected in human HepG2.2.15 cells assessed as inhibition of HBeAg secretion at 75 uM after 6 days by ELISA; assay type: functional; details: HepG2 2.2.15, 144 h; outline: as §1
[19] = test system: Hepatitis B virus; test: Antiviral activity against Hepatitis B virus infected in human HepG2.2.15 cells assessed as inhibition of HBsAg secretion at 150 uM after 3 days by ELISA; assay type: functional; details: HepG2 2.2.15, 72 h; outline: as §1
[20] = test system: Hepatitis B virus; test: Antiviral activity against Hepatitis B virus infected in human HepG2.2.15 cells assessed as inhibition of HBeAg secretion at 75 uM after 9 days by ELISA; assay type: functional; details: HepG2 2.2.15, 216 h; outline: as §1
[21] = test system: Hepatitis B virus; test: Antiviral activity against Hepatitis B virus infected in human HepG2.2.15 cells assessed as inhibition of HBsAg secretion at 37.5 uM after 3 days by ELISA; assay type: functional; details: HepG2 2.2.15, 72 h; outline: as §1
[22] = Cytotoxicity against human HepG2.2.15 cells assessed as cell death after 9 days by MTT assay; assay type: cell-based, HepG2 2.2.15; outline: as §2
[23] = test system: Hepatitis B virus; test: Antiviral activity against Hepatitis B virus infected in human HepG2.2.15 cells assessed as inhibition of HBeAg secretion at 300 uM after 6 days by ELISA; assay type: functional; details: HepG2 2.2.15, 144 h; outline: as §1
[24] = test system: Hepatitis B virus; test: Antiviral activity against Hepatitis B virus infected in human HepG2.2.15 cells assessed as inhibition of HBeAg secretion at 300 uM after 3 days by ELISA; assay type: functional; details: HepG2 2.2.15, 72 h; outline: as §1
[25] = test system: Hepatitis B virus; test: Antiviral activity against Hepatitis B virus infected in human HepG2.2.15 cells assessed as inhibition of HBsAg secretion at 150 uM after 9 days by ELISA; assay type: functional; details: HepG2 2.2.15, 216 h; outline: as §1
[26] = Selectivity index, ratio of CC50 for human HepG2.2.15 cells to IC50 for Hepatitis B virus infected in human HepG2.2.15 cells assessed as inhibition of HBeAg secretion; assay type: functional
Outline: (§3)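 Selectivity index computed as CC50/IC50, with CC50 from cell death of HepG2.2.15 cells after 9 days of treatment (OD 450 nm) and IC50 from 50% inhibition of HBeAg or HBsAg secretion in the same cells; medium with drug renewed every 3 d.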

[27] = test system: Hepatitis B virus; test: Antiviral activity against Hepatitis B virus infected in human HepG2.2.15 cells assessed as inhibition of HBeAg secretion at 75 uM after 3 days by ELISA; assay type: functional; details: HepG2 2.2.15, 72 h; outline: as §1
[28] = test system: Hepatitis B virus; test: Antiviral activity against Hepatitis B virus infected in human HepG2.2.15 cells assessed as inhibition of HBeAg secretion at 37.5 uM after 6 days by ELISA; assay type: functional; details: HepG2 2.2.15, 144 h; outline: as §1
[29] = Selectivity index, ratio of CC50 for human HepG2.2.15 cells to IC50 for Hepatitis B virus infected in human HepG2.2.15 cells assessed as inhibition of HBsAg secretion; assay type: functional; outline: as §3
[30] = test system: Hepatitis B virus; test: Antiviral activity against Hepatitis B virus infected in human HepG2.2.15 cells assessed as inhibition of HBsAg secretion at 300 uM after 6 days by ELISA; assay type: functional; details: HepG2 2.2.15, 144 h; outline: as §1
[31] = test system: Hepatitis B virus; test: Antiviral activity against Hepatitis B virus infected in human HepG2.2.15 cells assessed as cell survival at 37.5 uM after 9 days (reference value: 100%); assay type: functional; details: HepG2 2.2.15, 216 h; outline: as §2
[32] = test system: Hepatitis B virus; test: Antiviral activity against Hepatitis B virus infected in human HepG2.2.15 cells assessed as inhibition of HBsAg secretion at 150 uM after 6 days by ELISA; assay type: functional; details: HepG2 2.2.15, 144 h; outline: as §1
[33] = test system: Hepatitis B virus; test: Antiviral activity against Hepatitis B virus infected in human HepG2.2.15 cells assessed as inhibition of HBsAg secretion at 75 uM after 6 days by ELISA; assay type: functional; details: HepG2 2.2.15, 144 h; outline: as §1

IC50 [1] | IC50 [9] | Compound | inhibition at 37.5 µM [2] | viability at 75 µM [3] | inhibition at 150 µM [4] | inhibition at 150 µM [5] | inhibition at 37.5 µM [6] | inhibition at 300 µM [7] | inhibition at 75 µM [8] | inhibition at 150 µM [10] | inhibition at 37.5 µM [11] | viability at 300 µM [12] | inhibition at 300 µM [13] | inhibition at 300 µM [14] | inhibition at 75 µM [15] | viability at 150 µM [16] | inhibition at 37.5 µM [17] | inhibition at 75 µM [18] | inhibition at 150 µM [19] | inhibition at 75 µM [20] | also measured
190 µM | 173 µM | COc1cc(/C=C/C(=O)O/N=C/c2ccco2)cc(OC)c1OC | 5.59% | 127% | 22.6% | 45.1% | 15.2% | 58% | 36% | 34.3% | 25.4% | 76.1% | 36.7% | 60.8% | 16.2% | 93.2% | 15.8% | 25.8% | 23.7% | 35.6% | inhibition at 37.5 µM [21]: 8.45%; CC50 at 216 h [22]: 1050 µM; inhibition at 300 µM [23]: 42.6%; inhibition at 300 µM [24]: 29.2%; inhibition at 150 µM [25]: 47.1%; Ratio CC50/IC50 [26]: 5.54; inhibition at 75 µM [27]: 13.2%; inhibition at 37.5 µM [28]: 17.9%; Ratio CC50/IC50 [29]: 6.06; inhibition at 300 µM [30]: 50.1%; viability at 37.5 µM [31]: 133%; inhibition at 150 µM [32]: 36.4%; inhibition at 75 µM [33]: 28.9%
81.8 µM | 64.6 µM | O=C(/C=C/c1ccc2c(c1)OCO2)O/N=C/c1ccco1 | 16.9% | 85.5% | 35.2% | 59.1% | 31.5% | 86.7% | 59.5% | 56.5% | 30.3% | 43% | 57.9% | 85.4% | 31.2% | 73.8% | 32.4% | 45.8% | 42.9% | 47% | inhibition at 37.5 µM [21]: 22.3%; CC50 at 216 h [22]: 480 µM; inhibition at 300 µM [23]: 71%; inhibition at 300 µM [24]: 47.2%; inhibition at 150 µM [25]: 70.5%; Ratio CC50/IC50 [26]: 5.86; inhibition at 75 µM [27]: 24.8%; inhibition at 37.5 µM [28]: 26%; Ratio CC50/IC50 [29]: 7.42; inhibition at 300 µM [30]: 79.5%; viability at 37.5 µM [31]: 94.4%; inhibition at 150 µM [32]: 70.4%; inhibition at 75 µM [33]: 54.6%
118 µM | 75.8 µM | O=C(/C=C/c1ccc2c(c1)OCO2)O/N=C/c1cccs1 | 15.9% | 105% | 33.5% | 51.5% | 29.6% | 71.6% | 52% | 46.1% | 25.4% | 79.4% | 58.3% | 88.1% | 32.1% | 92.2% | 29.7% | 32% | 46.3% | 42.9% | inhibition at 37.5 µM [21]: 20.4%; CC50 at 216 h [22]: 266 µM; inhibition at 300 µM [23]: 63.2%; inhibition at 300 µM [24]: 51.3%; inhibition at 150 µM [25]: 63.1%; Ratio CC50/IC50 [26]: 2.26; inhibition at 75 µM [27]: 25.7%; inhibition at 37.5 µM [28]: 20.6%; Ratio CC50/IC50 [29]: 3.51; inhibition at 300 µM [30]: 87.5%; viability at 37.5 µM [31]: 112%; inhibition at 150 µM [32]: 63.2%; inhibition at 75 µM [33]: 45.4%
